Common to all, as to format: functional
Assay [1] concerns the target T1, Ornithine decarboxylase (Mus musculus) (UniProt P00860).
T1 sequence (whole entry): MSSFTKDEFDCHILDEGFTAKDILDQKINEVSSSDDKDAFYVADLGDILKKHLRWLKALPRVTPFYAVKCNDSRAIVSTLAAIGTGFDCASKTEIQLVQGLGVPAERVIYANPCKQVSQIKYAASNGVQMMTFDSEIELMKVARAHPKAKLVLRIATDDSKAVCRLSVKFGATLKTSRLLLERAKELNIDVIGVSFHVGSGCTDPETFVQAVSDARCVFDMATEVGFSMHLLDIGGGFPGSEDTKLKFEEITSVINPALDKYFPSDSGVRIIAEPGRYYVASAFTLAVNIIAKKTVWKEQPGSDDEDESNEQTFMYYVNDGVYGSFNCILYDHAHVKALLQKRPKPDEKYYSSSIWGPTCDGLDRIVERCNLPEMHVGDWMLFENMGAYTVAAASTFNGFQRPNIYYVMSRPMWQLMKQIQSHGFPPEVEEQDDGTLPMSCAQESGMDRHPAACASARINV
Description: Inhibition of tumor promoter (TPA) -induced mouse epidermal ornithine decarboxylase (ODC) activity at 17 nmol dose level. In short, it runs like this: (§1)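 Retinoid applied topically to mouse skin 1 h before topical TPA (12-O-tetradecanoylphorbol 13-acetate) to induce epidermal ODC. Dorsal skin from each group of mice was pooled and ODC activity assayed in triplicate. Activity is expressed as % inhibition of TPA-induced ODC relative to TPA-only controls (mean ± SE over groups).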

For assay [2], the target named is T1, Ornithine decarboxylase (Mus musculus). Briefly: Inhibition of tumor promoter (TPA) -induced mouse epidermal ornithine decarboxylase (ODC) activity at 170 nmol dose level. In short, it runs like this:
as §1

Assay [3] has the same target. Briefly: Inhibition of tumor promoter (TPA) -induced mouse epidermal ornithine decarboxylase (ODC) activity at 1.7 nmol dose level. In short, it runs like this:
as §1

This note sets out measurements from ChEMBL document CHEMBL1121834, “Aromatic retinoic acid analogues. Synthesis and pharmacological activity” (J Med Chem, 1981).

One may read the inhibition as the drop in the measured response relative to a control, in per cent. Consider `CC1=C(/C=C/C(C)=C/C=C/c2ccccc2C(=O)O)C(C)(C)CCC1`, for which the inhibition in assay [1] amounted to 7%.
Still for that read-out and setting: then `CCOC(=O)c1ccc(/C=C(C)/C=C/C23OC2(C)CCCC3(C)C)cc1` (stereo unspecified), with 71%; and `CC1=C(/C=C/C(C)=C\C=C\c2ccccc2O)C(C)(C)CCC1`, with 0%.
`CC1=C(/C=C/C(C)=C\c2ccc(C(=O)O)cc2)C(C)(C)CCC1`: the inhibition in assay [1] is 43%; in assay [2] it was 64%; in assay [3], 33%.
In turn, `CC1=C(/C=C/C(C)=C/C=C/c2ccccc2O)C(C)(C)CCC1` came in with an inhibition in assay [1] of 25%.
`CCOC(=O)c1ccc(/C=C(C)/C=C/C2=C(C)CCCC2(C)C)cc1C` showed an inhibition in assay [1] of 0%.
As to `CC1=C(/C=C/C(C)=C/c2ccc(C(=O)O)cc2)C(C)(C)CCC1`, the inhibition in assay [1] amounted to 77%; in assay [2], 87%; in assay [3], 62%.
